This note sets out measurements from PubChem BioAssay AID2052 (NMMLSC, 2009).

In all, about 330,000 compounds went through this assay and about 220 (0.067%) were called active.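 How the source made its calls: active means response, share of CD8 T cells binding vesicles, and their 90th percentile fluorescence all below set limits (cut at about 80% in these data, passing the limit was not always enough); inactive means the rest, inconclusive results apart.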 The full list was thinned out, with actives kept by preference. Non-standard residues stand in square brackets, D forms with d. Residues, ends and D or L forms follow the SMILES beside them. ξ: configuration not given here. ξV = CC(C)C(N)C(=O)O

The nature of this experiment: murine CD8 T cell vesicle adhesion modulation – mouse 2C CD8+ T cells, flow cytometry, primary screen (AID 2052).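 On double positive events: binding gate set so that unloaded-vesicle control wells show 10% double positive cells.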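 On response (vesicle binding): values below 100% mean blocked vesicle binding to the CD8+ T cells.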 To be noted: 2C CD8+ T cell-vesicle binding, at 7 µM, stronger effect = lower value; double positive events: measured here: CD8+ vesicle-bound cell fraction. Put shortly:
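Assay system: 2C TCR transgenic mouse naive CD8+ T cells, MACS-purified | Read-out: CD8+ gate FL2 mean fluorescence as % of same-row positive control | Signal: High-throughput flow cytometry with anti-B7-1 and anti-CD8 staining | Timing: Binding step 1.5 h, 37 °C, antibody labelling 20 min, ice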
In general terms: A flow cytometer gives signals particle by particle.
In the case of `CC(=O)c1ccc(N2CCN(CC(=O)Nc3ccccc3N3CCOCC3)CC2)cc1`, the double positive events is 42.5% and the response (vesicle binding) is 203% (inactive).
Regarding `Cc1ccc(-c2csc(NC(=O)C3=COCCO3)n2)cc1C`, the double positive events was 20.8% and the response (vesicle binding) was 138% (inactive).
The matching figures for `CN(c1ccccc1)S(=O)(=O)c1cccc(NC(=O)Cc2ccc(Cl)cc2)c1`: 40.2% and 419% (inactive).
On the same counts, the results for `Cc1cc(C)n2nc(C(=O)OCC(=O)N(C)CC(=O)Nc3ccc(F)cc3)nc2n1` are 43% and 342% (inactive).
Turning to `COc1ccc(C(=O)CC(=O)C(=O)Nc2cc([N+](=O)[O-])ccc2OC)cc1`, the double positive events is 13.4% and the response (vesicle binding) is 256% (inactive).
On the same counts, the results for `O=C(c1ccco1)N1CCN(C(=O)C2c3ccccc3Oc3ccccc32)CC1` are 0% and 0% (active).
On the same counts, the results for `O=C(NCc1ccc2c(c1)OCO2)c1cc(F)c(F)cc1Cl` are 11.4% and 338% (inactive).
The matching figures for `CCc1ccc(-n2c(SCc3cc(=O)n4cc(Br)ccc4n3)nc3[nH]ncc3c2=O)cc1`: 30.8% and 314% (inactive).
Regarding `CC1CC(C)(C)n2c(O)c(N=NC(N)=S)c3cccc1c32` (stereo unspecified), the double positive events came out at 21.4% and the response (vesicle binding) was 405% (inactive).
On the same counts, the results for `Cn1ccc(=NC=C(C#N)C#N)c2ccccc21` are 46.1% and 136% (inactive).
The matching figures for `CC1(C)CC(CNCCC(c2ccc(F)cc2)c2ccco2)CCO1` (stereo unspecified): 39.3% and 172% (inactive).
The matching figures for `COc1ccccc1S(=O)(=O)NCc1ccc(C(=O)N(C)Cc2ccc(F)cc2)cc1`: 31.2% and 557% (inactive).
Take `CCSc1nnc(SCC(=O)NNC(=O)c2ccccc2F)s1`: the double positive events was 59.2% and the response (vesicle binding) is 194% (inactive).
As to `O=C(CN1CCN(C2CCCCC2)CC1)Nc1ccccc1N1CCCCC1`, the double positive events is 6.3% and the response (vesicle binding) was 0% (active).
Turning to `Cc1ccc(-c2nnc(C)c(N3CC(C)OC(C)C3)n2)cc1` (stereo unspecified), the double positive events was 50.8% and the response (vesicle binding) was 123% (inactive).
On the same counts, the results for `COc1ccc(C(=O)COC(=O)c2nn(C)c(=O)c3ccccc23)c(OC)c1` are 13.7% and 187% (inactive).
Turning to `CCn1cc(C(=O)N2CC=C(c3ccccc3)CC2)c(=O)c2ccc(C)nc21`, the double positive events was found to be 1.9% and the response (vesicle binding) was 79.1% (inactive).
Turning to `O=C(NC1CCCC1)C(c1c(F)cccc1Cl)N(C(=O)c1csnn1)C1CC1` (stereo unspecified), the double positive events amounted to 17.4% and the response (vesicle binding) was 421% (inactive).
On the same counts, the results for `CN1C(C(=O)NCC2CC2)CC2Cn3c(nc4ccccc43)C21` (stereo unspecified) are 12.7% and 473% (inactive).
Consider `COC/C=C/C1=CC2=CC(=O)C(C)(OC(=O)CCC(=O)OC)C(=O)C2=CO1` (stereo unspecified), for which the double positive events was found to be 30.4% and the response (vesicle binding) was 292% (inactive).
On the same counts, the results for `Cc1c(OC(C)C(=O)NCC2CCC(C(=O)O)CC2)ccc2c1oc(=O)c1ccccc12` (stereo unspecified) are 55.9% and 184% (inactive).
On the same counts, the results for `CCCn1cc(S(=O)(=O)c2ccc(C)cc2)c(=O)c2cc(OCC)ccc21` are 38.4% and 435% (inactive).
The matching figures for `COc1ccc(N2CC(C(=O)N[C@@H](C)C(=O)N3CCCCC3)CC2=O)cc1` (stereo partly specified): 12.6% and 315% (inactive).
Turning to `CCCCOc1ccc(NC(=O)CSCC(=O)OCC)cc1`, the double positive events is 29.6% and the response (vesicle binding) was 186% (inactive).
On the same counts, the results for `Cc1sc2ncnc(SCC(=O)Nc3ccc(CN4CCCC4)cc3)c2c1C` are 35.3% and 104% (inactive).
On the same counts, the results for `CN(C)C(CNC(=O)c1ccc(OCc2cn3ccccc3n2)cc1)c1ccco1` (stereo unspecified) are 23.9% and 416% (inactive).
The matching figures for `O=C(CSc1nc2ccccc2c(=O)n1-c1ccccc1F)N1CCOCC1`: 37.3% and 244% (inactive).
As to `O=C1C=C(c2cccc(Br)c2)C[C@@H](c2ccc(F)cc2)C1`, the double positive events was determined as 26% and the response (vesicle binding) was 405% (inactive).
The matching figures for `CC(C)(C)c1cc(P(=O)(c2ccccc2)c2ccccc2)ccc1O`: 28.1% and 82.3% (inactive).
On the same counts, the results for `CCCCCN(C(=O)NC(=O)Nc1cccc(C)c1C)S(C)(=O)=O` are 28.6% and 413% (inactive).
For `C[C@H](OC(=O)n1ccnc1)[C@@H]1O[C@@]2(C)CCC[C@@H]1O2`, the double positive events was 24.9% and the response (vesicle binding) was 376% (inactive).
The matching figures for `CC(=O)NC(C(=O)NCC(N)=O)C(C)C` (stereo unspecified) (Ac-[ξV]-Gly-NH2): 32.4% and 396% (inactive).
The matching figures for `COc1ccc(CCNC(=O)CN(c2ccccc2)S(C)(=O)=O)cc1OC`: 42.8% and 345% (inactive).
On the same counts, the results for `Cc1ccc(C(=O)NC2CCCC(C)C2C)cc1S(=O)(=O)N1CCCCC1` (stereo unspecified) are 56.1% and 659% (inactive).
Turning to `COc1ccc(C(=O)NCc2ccc(C)cc2)cc1S(=O)(=O)N1CCCC1`, the double positive events came out at 47.1% and the response (vesicle binding) was 276% (inactive).
Consider `CCOC(=O)C1CCN(C(=O)C2(NC(=O)Nc3cccc(F)c3)CCCCC2)CC1`, for which the double positive events worked out at 36.4% and the response (vesicle binding) was 360% (inactive).
On the same counts, the results for `Cc1ccc(N2CC(C(=O)NCCS(=O)(=O)N3CCN(c4ccccc4)CC3)CC2=O)cc1` (stereo unspecified) are 11% and 383% (inactive).
The matching figures for `O=C(NN1C(=O)C2C3C=CC(C3)C2C1=O)c1ccco1` (stereo unspecified): 43% and 570% (inactive).
The matching figures for `CCOc1ccc(CCNC(=O)COC(=O)C2CCN(c3ccc(C(F)(F)F)cn3)CC2)cc1OCC`: 38.6% and 818% (inactive).
For the compound `CCOc1ccc(S(=O)(=O)NCc2ccc3c(c2)OCO3)cc1C`, the double positive events stood at 23.9% and the response (vesicle binding) is 381% (inactive).
On the same counts, the results for `CC(C)OP(=O)(OC(C)C)C(Nc1ccccc1)c1cccc([N+](=O)[O-])c1` (stereo unspecified) are 20.7% and 684% (inactive).
The matching figures for `Cc1cc(C)c(NC(=O)CSc2nc3ccncc3[nH]2)c(C)c1`: 24.7% and 968% (inactive).
For `CCOC(=O)c1ccccc1NC(=S)N1CCC(C(N)=O)CC1`, the double positive events is 33.7% and the response (vesicle binding) was 285% (inactive).
